Screens as filed in PubChem BioAssay.
MPTP inh: permeability transition pore inhibition; 360,000 tested, 1.4% active; inhibition, % at 10 µM; isolated mouse mitochondria, Ca2+ swelling absorbance, 30 min;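 active = inhibition of 50% or more, scaled per plate between neutral and stimulator controls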
UBC13 polyUb: human UBC13 polyubiquitination inhibition; inhibition, % at 20 µM; 330,000 tested, 0.47% active; AID 485273; UBC13 polyubiquitin chain formation, TR-FRET; P61088; in the data active = inhibition above about 45%, passing the limit was not always enough
beta cell repl: induces beta-cell replication in MIN6 cells; MIN6 cells proliferation, ATPlite luminescence, 48 h; cells starved in 0.2% serum; 100% = growth in 10% serum; proliferation, % at 10 µM; 330,000 tested, 0.29% active;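 active = compounds whose signal lies at least 3.5 SD above the mean of all wells on their plate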
Apaf1 inhib: human Apaf-1 inhibition. O14727. reconstituted apoptosome caspase-3 activity, DEVD-Rh110 fluorescence. inhibition, % at 20 µM. 330,000 tested, 0.71% active; active = inhibition of at least 40% at 20 µM
Target sequence (O14727 whole entry, looked up): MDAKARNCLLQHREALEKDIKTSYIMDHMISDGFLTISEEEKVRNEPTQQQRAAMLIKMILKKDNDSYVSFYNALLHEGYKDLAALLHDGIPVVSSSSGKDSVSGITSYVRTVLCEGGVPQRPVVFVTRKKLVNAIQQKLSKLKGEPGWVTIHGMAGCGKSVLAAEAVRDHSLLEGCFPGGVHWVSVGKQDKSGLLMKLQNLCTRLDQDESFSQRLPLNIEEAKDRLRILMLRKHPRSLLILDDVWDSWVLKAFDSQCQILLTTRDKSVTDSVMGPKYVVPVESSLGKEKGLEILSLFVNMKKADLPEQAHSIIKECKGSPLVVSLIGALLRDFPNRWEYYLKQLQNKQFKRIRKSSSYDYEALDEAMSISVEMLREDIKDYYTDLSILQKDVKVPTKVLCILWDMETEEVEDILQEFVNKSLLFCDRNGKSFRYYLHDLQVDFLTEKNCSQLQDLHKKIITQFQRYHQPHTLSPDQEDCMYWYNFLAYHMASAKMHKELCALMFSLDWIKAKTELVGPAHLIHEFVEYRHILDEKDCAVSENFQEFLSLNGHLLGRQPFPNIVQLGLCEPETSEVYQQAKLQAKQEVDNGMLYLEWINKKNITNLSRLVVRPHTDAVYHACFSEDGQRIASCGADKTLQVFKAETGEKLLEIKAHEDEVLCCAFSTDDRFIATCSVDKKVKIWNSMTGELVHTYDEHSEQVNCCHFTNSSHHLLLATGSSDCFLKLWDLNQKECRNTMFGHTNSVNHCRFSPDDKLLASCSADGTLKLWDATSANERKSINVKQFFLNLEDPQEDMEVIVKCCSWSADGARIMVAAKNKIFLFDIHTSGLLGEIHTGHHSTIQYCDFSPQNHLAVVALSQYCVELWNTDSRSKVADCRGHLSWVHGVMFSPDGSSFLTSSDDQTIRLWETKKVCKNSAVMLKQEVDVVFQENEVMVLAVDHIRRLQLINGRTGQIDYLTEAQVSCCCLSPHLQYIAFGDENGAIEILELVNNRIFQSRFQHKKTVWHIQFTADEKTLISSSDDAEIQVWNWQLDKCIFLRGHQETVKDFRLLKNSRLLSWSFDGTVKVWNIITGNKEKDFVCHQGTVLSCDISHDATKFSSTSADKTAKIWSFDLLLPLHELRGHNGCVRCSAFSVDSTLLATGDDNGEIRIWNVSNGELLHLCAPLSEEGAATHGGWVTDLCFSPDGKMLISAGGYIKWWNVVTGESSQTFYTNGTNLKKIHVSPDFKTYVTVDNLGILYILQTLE
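Assay system – apoptosome proteins · Medium – Hepes buffer, pH 7.5 · Also added – cytochrome c with DEVD-Rh110 · Timing – 30 min compound preincubation, 50 min activation, room temperature · Detection – Rh110 fluorescence, excitation 480 nm, emission 540 nm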
Granule exo inh: blocks lytic granule exocytosis; TALL-104 LAMP-1 surface exposure, flow cytometry; cells stimulated with thapsigargin and PMA; inhibition, % at 10 µM; 360,000 tested, 0.66% active; AID 651702;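 active = inhibition above about 55%, limit read from the data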
hiPSC survival: enhancers of human iPSC single-cell survival; hiPSC single-cell survival, ATPlite luminescence; 100% = ROCK inhibitor wells, 0% = DMSO; survival enhancement, % at 20 µM; 360,000 tested, 0.044% active; AID 602274; in the data active = survival enhancement above about 18%;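 also: cells exposed to compounds for 16 hours before the ATP read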
MPTP counter: Rhodamine 123 counter-screen of mitochondrial pore hits; inhibition, % at 10 µM; shares compounds with MPTP inh; isolated mitochondria, membrane potential, Rhodamine 123 fluorescence; 5,000 tested, 78% active; in the data active = inhibition above about 22%
MPTP swell DR: dose response confirmation of mitochondrial permeability transition pore inhibitors. shares compounds with MPTP inh. IC50, µM. isolated mitochondria swelling, absorbance. 780 tested, 58% active; in the data active = IC50 below about 20 µM
MPTP counter DR: counter-screen for mitochondrial permeability transition pore inhibitors, dose response. shares compounds with MPTP inh. isolated mitochondria counterscreen, fluorescence read-out. IC50, µM. 780 tested, 49% active. AID 651564; in the data active = IC50 below about 80 µM
Each line names hits and unclear results; the compound was inactive in the other large screens (follow-up assays come after a bar, where shown). Shown are actives, neighbours in structure and some others; about 3% of the full set was active somewhere.

C=CCn1c(C)cc(C2=NNC(=NC(C)(C)C)SC2)c1C	MPTP inh 101 | MPTP counter 76
N#Cc1c(NC(=S)NC(=O)c2ccccc2)sc2c1CCC2	MPTP inh 58.2, Granule exo inh inconclusive | MPTP counter 36.8
Cc1noc(C)c1S(=O)(=O)N(CC(=O)NCc1ccccc1)c1ccc(C(C)C)cc1	none
O=C(NNC(=S)Nc1ccc(Cl)c(Cl)c1)c1cccc([N+](=O)[O-])c1	MPTP inh 70.4 | MPTP counter 52.0
COc1ccc([C@H]2N[C@]3(CCCN(Cc4cccn4C)C3=O)[C@H]3C(=O)N(Cc4ccccc4)C(=O)[C@@H]23)cc1	none (no result: UBC13 polyUb, beta cell repl, Apaf1 inhib)
O=C(Cc1cccc2ccccc12)NC(NC(=S)Nc1ccccc1Cl)C(Cl)(Cl)Cl (stereo not drawn)	MPTP inh 79.4 | MPTP counter 70.3
Cc1ccc(NC(=O)NCC2CCN(Cc3cccc(Cl)c3)CC2)cc1Cl	none
COCCN=C1N[C@@H](c2ccc(Br)cc2)C(C(=O)OC)=C(C)N1Cc1ccccc1	none
CCc1nc(SCc2nc3ccccc3[nH]2)c2oc3ccccc3c2n1	MPTP inh 69.2 | MPTP counter 81.7
O=C(NCCNc1ccnc2cc(Cl)ccc12)c1ccccc1F	MPTP inh 74.8 | MPTP counter 57.5
Cc1ccc(C(=O)N/N=C(/CC(=O)c2cccs2)C(F)(F)F)cc1	MPTP inh 55.2 | MPTP counter 82.0
O=[N+]([O-])c1ccc(O)c(Nc2ncnc3ccc(Br)cc23)c1	MPTP inh 102 | MPTP counter 85
N#CC(C#N)=C(Nc1ccc(F)cc1)SCc1cccc(F)c1	MPTP inh 95 | MPTP counter 85
Cc1nc(N)nc(N)c1/C=C/C(C)(C)c1ccc(Cl)cc1	MPTP inh 96.6 (no result: UBC13 polyUb, beta cell repl, Apaf1 inhib) | MPTP counter 91.3
FC(F)(F)c1cccc(NC(=S)NNC(=S)NCc2ccccc2)c1	MPTP inh 79.4 | MPTP counter 71.8
Cc1cc(OC(F)F)ccc1NC(=O)Nc1ccc([N+](=O)[O-])cc1	MPTP inh 98.8 | MPTP counter 86.0
COc1ccccc1NS(=O)(=O)c1cccc(NC(=O)c2[nH]c(C)c(C(C)=O)c2C)c1	MPTP inh 65.8 | MPTP counter 63.8
COc1ccc(-c2nc3cc(C)c(Br)c(C)n3c2Cc2ccc(C)cc2)cc1OC	none (no result: UBC13 polyUb, beta cell repl, Apaf1 inhib)
COc1ccc(OCC(=O)NNC(=O)Cn2c(=O)cnc3ccccc32)cc1	none
NS(=O)(=O)c1ccc(NC(=S)NCc2ccc(Cl)cc2)cc1	none
CCN(CC)CCNC(=O)c1cc2c(-c3ccc(Cl)cc3)nn(C)c2s1	MPTP inh 86 | MPTP counter inactive
CC1(C(=O)NS(=O)(=O)C2CC2)CCCN(C(=O)c2ccc(F)cc2Cl)C1 (stereo not drawn)	none (no result: UBC13 polyUb, beta cell repl, Apaf1 inhib)
Cc1cccc(NC(=O)CSc2cc(C)c(C#N)c3nc4ccccc4n23)c1	MPTP inh 85 | MPTP counter 58
Cn1nc(-c2ccc(Cl)cc2)c2cc(C(=O)NCCCN3CCOCC3)sc21	MPTP inh 74 | MPTP counter inactive
O=C(Nc1cccc([N+](=O)[O-])c1)NC1CCCCCCC1	MPTP inh 80 | MPTP counter 95
CCCCCCc1cc2cc(/C(N)=N/NC(=O)c3ccncc3)c(=O)oc2cc1O	none
N#Cc1c(NC(=S)NC(=O)Cc2cccs2)sc2c1CCCCC2	MPTP inh 84.0 | MPTP counter 74.1
COc1ccc(NC(=S)NC(NC(=O)c2cccc(Cl)c2)C(Cl)(Cl)Cl)c([N+](=O)[O-])c1 (stereo not drawn)	MPTP inh 92.3 | MPTP counter 51.0
CC(C)CC(NC(=O)C1CCC(=O)N1)C(=O)NC(CC(C)C)C(=O)N1CCCC1C(N)=O (stereo not drawn)	none
CC(=O)NNC(=S)Nc1cc(S(=O)(=O)N(C)C)ccc1C	none
Cc1ccc(NC(=O)/C=C/c2ccc([N+](=O)[O-])s2)c(C)c1	none (no result: UBC13 polyUb, beta cell repl, Apaf1 inhib)
CN(C(=O)COC(=O)Cc1c(F)cccc1Cl)c1c(N)n(Cc2ccccc2)c(=O)[nH]c1=O	none
CC1CN=C(c2ccccc2)O1 (stereo not drawn)	none (no result: UBC13 polyUb, beta cell repl, Apaf1 inhib)
CCOC(=O)C1CCN(CCCSc2ccccc2)CC1	none (no result: UBC13 polyUb, beta cell repl, Apaf1 inhib)
CC1(C)N=C(N)N=C(N)N1c1ccc(CCCCc2ccccc2)cc1	MPTP inh 64.3 (no result: UBC13 polyUb, beta cell repl, Apaf1 inhib) | MPTP counter 60.3
O=C(Nc1cc(C(F)(F)F)cc(C(F)(F)F)c1)Nc1cnn(-c2ccc([N+](=O)[O-])cc2)c1C(F)(F)F	MPTP inh 88 | MPTP counter 63
COc1ccccc1N(C(C)=O)C1=C(Cl)C(=O)c2ccccc2C1=O	MPTP inh 51.0, Granule exo inh 60.5 (no result: UBC13 polyUb, beta cell repl, Apaf1 inhib) | MPTP counter 94.8
COc1ccc(CCNC(=O)COC(=O)CSc2ccc(C(N)=O)cc2[N+](=O)[O-])cc1OC	none (no result: UBC13 polyUb, beta cell repl, Apaf1 inhib)
O=C(CSc1ncnc2c1oc1ccccc12)N1CCCc2ccccc21	MPTP inh 79 | MPTP counter 72
CCCOc1ccc(C=Nc2ccc(OC)c(S(=O)(=O)N3CCOCC3)c2)c(O)c1	none
Cc1ccc(NC(=O)COC(=O)C2(c3ccc(Cl)cc3)CCCC2)cc1	MPTP inh 77.7 | MPTP counter 82.3
O=C(O)CCS(=O)(=O)c1nc(-c2cccs2)cc(C(F)(F)F)n1	none
CCN(CC)CCCNC(=O)c1cc2c(=O)n(C)c3ccccc3c2n1C	none
C[C@H](CO)N1C[C@H](C)[C@H](CN(C)S(=O)(=O)c2ccc(Cl)cc2)OCc2cnnn2CCCC1=O	none (no result: UBC13 polyUb, beta cell repl, Apaf1 inhib)
Cc1cc(Br)ccc1NC(=S)Nc1cccc([N+](=O)[O-])c1	MPTP inh 97 | MPTP counter 91
O=C(Cc1ccc(Cl)cc1)Nc1cccc(S(=O)(=O)Nc2ccccc2F)c1	MPTP inh 60 | MPTP counter 64
Cc1ccc(N(CC(=O)Nc2cc(C)cc(C)c2)S(=O)(=O)c2c(C)noc2C)cc1	none
Cc1ccc2oc(C(=O)N(C)Cc3ccon3)c(C)c2c1	none
O=C1NC(=S)S/C1=C\c1cccc([N+](=O)[O-])c1	MPTP inh 82.3 (no result: UBC13 polyUb, beta cell repl, Apaf1 inhib) | MPTP counter 95.5
Cn1ncc(Br)c1NC(=O)Nc1ccc(OC(F)(F)F)cc1	MPTP inh 89.0 | MPTP counter 84.6
